# Experimental data as given in ChEMBL document CHEMBL1150672, “Chemical transformations on botryane skeleton. Effect on the cytotoxic activity” (J Nat Prod, 2003).
# Tested on: not listed separately
# Experiment: Cytotoxicity against human IMR90 cells after 24 hrs by MTT assay
# Assay type: cell-based, IMR-90
# Settings: read-out: ID50
# In short: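 IMR-90 embryonic fibroblasts (ATCC) were grown in DMEM with 10% FCS and 1% glutamine at 37 °C, 5% CO2. Cells were plated at 4 or 8×10^3/well and attached overnight. They were treated 24 h, in duplicate, with compounds from methanol stocks diluted in medium, with a methanol blank. MTT (5 mg/mL stock) was added for 4 h, formazan dissolved in DMSO, and read at 550 nm.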
row,SMILES,CC50 at 24 h [mg/L]
1,CC(=O)O[C@H]1C[C@@H](C)[C@H](C=O)[C@]2(O)[C@@H]1C(C)(C)C[C@@]2(C)C=O,10
2,CC(=O)O[C@H]1C[C@@H](C)[C@@H]2C(=O)OC[C@@]3(C)CC(C)(C)[C@H]1[C@]23O,> 10
3,CC(=O)O[C@H]1C[C@@H](C)C(C=O)=C2[C@@H]1C(C)(C)C[C@]2(C)CO [BOTRYENALOL],> 10
4,Cc1ccc2c(c1CO)[C@@](C)(CO)C[C@@]2(C)CO,> 10
5,CC(=O)O[C@H]1C[C@@H](C)[C@@H]2COC[C@@]3(C)CC(C)(C)[C@H]1[C@]23O,> 10
6,COC(=O)[C@H]1[C@H](C)C[C@H](OC(C)=O)[C@H]2C(C)(C)C[C@](C)(C(=O)OC)[C@@]12O [DIMETHYL BOTRYDIOATE],> 10
7,CC(=O)O[C@H]1C[C@@H](C)[C@@H]2[C@@H](O)[C@H](O)[C@@]3(C)CC(C)(C)[C@H]1[C@]23O,> 10
8,COC(=O)[C@@]1(C)CC(C)(C)[C@@H]2[C@@H](OC(C)=O)C[C@@H](C)[C@H](C=O)[C@@]21O [METHYL ACETYLBOTRYALOATE],> 10
9,CC(=O)O[C@H]1C[C@@H](C)[C@H](CO)C2=C1C(C)(C)C[C@]2(C)CO,> 10
10,CC(=O)O[C@H]1C[C@@H](C)[C@H](CO)[C@@]2(O)[C@@H]1C(C)(C)C[C@]2(C)CO [BOTRYDIOL],> 10
11,C=CC1=C(/C(=C\C)CO)[C@@](C)(CO)CC1(C)C [SECOBOTRYTRIENDIOL],> 10

# Tested on: not listed separately
# Experiment: Cytotoxicity against HUVEC after 24 hrs by MTT assay
# Assay type: cell-based
# Settings: human, read-out: ID50
# In short: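 Primary HUVEC from newborns, grown in DMEM/medium 199 with 20% FCS, 10 mM HEPES, heparin and ECGS at 37 °C, 5% CO2. Cells were seeded at 4 or 8×10^3/well and attached overnight. Compounds were added from methanol solutions diluted in medium, with a methanol blank, for 24 h in duplicate. MTT (5 mg/mL stock) was added for 4 h, formazan dissolved in DMSO, and A550 read.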
row,SMILES,CC50 at 24 h [mg/L]
1,CC(=O)O[C@H]1C[C@@H](C)[C@H](C=O)[C@]2(O)[C@@H]1C(C)(C)C[C@@]2(C)C=O,5
2,CC(=O)O[C@H]1C[C@@H](C)[C@@H]2C(=O)OC[C@@]3(C)CC(C)(C)[C@H]1[C@]23O,> 10
3,CC(=O)O[C@H]1C[C@@H](C)C(C=O)=C2[C@@H]1C(C)(C)C[C@]2(C)CO [BOTRYENALOL],> 10
4,Cc1ccc2c(c1CO)[C@@](C)(CO)C[C@@]2(C)CO,> 10
5,CC(=O)O[C@H]1C[C@@H](C)[C@@H]2COC[C@@]3(C)CC(C)(C)[C@H]1[C@]23O,> 10
6,COC(=O)[C@H]1[C@H](C)C[C@H](OC(C)=O)[C@H]2C(C)(C)C[C@](C)(C(=O)OC)[C@@]12O [DIMETHYL BOTRYDIOATE],> 10
7,CC(=O)O[C@H]1C[C@@H](C)[C@@H]2[C@@H](O)[C@H](O)[C@@]3(C)CC(C)(C)[C@H]1[C@]23O,> 10
8,COC(=O)[C@@]1(C)CC(C)(C)[C@@H]2[C@@H](OC(C)=O)C[C@@H](C)[C@H](C=O)[C@@]21O [METHYL ACETYLBOTRYALOATE],> 10
9,CC(=O)O[C@H]1C[C@@H](C)[C@H](CO)C2=C1C(C)(C)C[C@]2(C)CO,> 10
10,CC(=O)O[C@H]1C[C@@H](C)[C@H](CO)[C@@]2(O)[C@@H]1C(C)(C)C[C@]2(C)CO [BOTRYDIOL],> 10
11,C=CC1=C(/C(=C\C)CO)[C@@](C)(CO)CC1(C)C [SECOBOTRYTRIENDIOL],> 10

# Tested on: HT-1080
# Experiment: Cytotoxicity against human HT1080 cells after 24 hrs by MTT assay
# Assay type: functional
# Settings: HT-1080, 24 h, read-out: ID50 (the source's name)
# In short: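 HT-1080 cells (ATCC) were kept in DMEM with 10% FCS, 1% glutamine and 1% vitamins at 37 °C, 5% CO2. Cells were seeded at 4 or 8×10^3/well and attached overnight, then exposed for 24 h in duplicate to methanol-dissolved compounds diluted in medium, with a methanol blank. MTT (5 mg/mL stock) was given for 4 h, formazan solubilized in DMSO, and absorbance read at 550 nm.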
row,SMILES,IC50 [mg/L]
1,CC(=O)O[C@H]1C[C@@H](C)[C@H](C=O)[C@]2(O)[C@@H]1C(C)(C)C[C@@]2(C)C=O,5
2,CC(=O)O[C@H]1C[C@@H](C)[C@@H]2C(=O)OC[C@@]3(C)CC(C)(C)[C@H]1[C@]23O,> 10
3,CC(=O)O[C@H]1C[C@@H](C)C(C=O)=C2[C@@H]1C(C)(C)C[C@]2(C)CO [BOTRYENALOL],> 10
4,Cc1ccc2c(c1CO)[C@@](C)(CO)C[C@@]2(C)CO,> 10
5,CC(=O)O[C@H]1C[C@@H](C)[C@@H]2COC[C@@]3(C)CC(C)(C)[C@H]1[C@]23O,> 10
6,COC(=O)[C@H]1[C@H](C)C[C@H](OC(C)=O)[C@H]2C(C)(C)C[C@](C)(C(=O)OC)[C@@]12O [DIMETHYL BOTRYDIOATE],> 10
7,CC(=O)O[C@H]1C[C@@H](C)[C@@H]2[C@@H](O)[C@H](O)[C@@]3(C)CC(C)(C)[C@H]1[C@]23O,> 10
8,COC(=O)[C@@]1(C)CC(C)(C)[C@@H]2[C@@H](OC(C)=O)C[C@@H](C)[C@H](C=O)[C@@]21O [METHYL ACETYLBOTRYALOATE],> 10
9,CC(=O)O[C@H]1C[C@@H](C)[C@H](CO)C2=C1C(C)(C)C[C@]2(C)CO,> 10
10,CC(=O)O[C@H]1C[C@@H](C)[C@H](CO)[C@@]2(O)[C@@H]1C(C)(C)C[C@]2(C)CO [BOTRYDIOL],> 10
11,C=CC1=C(/C(=C\C)CO)[C@@](C)(CO)CC1(C)C [SECOBOTRYTRIENDIOL],> 10

# Tested on: not listed separately
# Experiment: Cytotoxicity against human Hs 578T cells after 24 hrs by MTT assay
# Assay type: functional
# Settings: read-out: ID50 (the source's name)
# In short: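 Hs578T cells (ATCC) were maintained in DMEM with 10% FCS, 1% glutamine and 10 μg/mL insulin. Cells were seeded at 4 or 8×10^3/well and allowed to adhere overnight at 37 °C. They were exposed 24 h, in duplicate, to compounds in methanol diluted with medium, with a methanol blank. MTT (5 mg/mL stock) was added for 4 h, formazan dissolved in DMSO, and A550 measured.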
row,SMILES,IC50 [mg/L]
1,CC(=O)O[C@H]1C[C@@H](C)[C@H](C=O)[C@]2(O)[C@@H]1C(C)(C)C[C@@]2(C)C=O,1
2,CC(=O)O[C@H]1C[C@@H](C)[C@@H]2C(=O)OC[C@@]3(C)CC(C)(C)[C@H]1[C@]23O,> 10
3,CC(=O)O[C@H]1C[C@@H](C)C(C=O)=C2[C@@H]1C(C)(C)C[C@]2(C)CO [BOTRYENALOL],> 10
4,Cc1ccc2c(c1CO)[C@@](C)(CO)C[C@@]2(C)CO,> 10
5,CC(=O)O[C@H]1C[C@@H](C)[C@@H]2COC[C@@]3(C)CC(C)(C)[C@H]1[C@]23O,> 10
6,COC(=O)[C@H]1[C@H](C)C[C@H](OC(C)=O)[C@H]2C(C)(C)C[C@](C)(C(=O)OC)[C@@]12O [DIMETHYL BOTRYDIOATE],> 10
7,CC(=O)O[C@H]1C[C@@H](C)[C@@H]2[C@@H](O)[C@H](O)[C@@]3(C)CC(C)(C)[C@H]1[C@]23O,> 10
8,COC(=O)[C@@]1(C)CC(C)(C)[C@@H]2[C@@H](OC(C)=O)C[C@@H](C)[C@H](C=O)[C@@]21O [METHYL ACETYLBOTRYALOATE],> 10
9,CC(=O)O[C@H]1C[C@@H](C)[C@H](CO)C2=C1C(C)(C)C[C@]2(C)CO,> 10
10,CC(=O)O[C@H]1C[C@@H](C)[C@H](CO)[C@@]2(O)[C@@H]1C(C)(C)C[C@]2(C)CO [BOTRYDIOL],> 10
11,C=CC1=C(/C(=C\C)CO)[C@@](C)(CO)CC1(C)C [SECOBOTRYTRIENDIOL],> 10

# Tested on: not listed separately
# Experiment: Cytotoxicity against human U87MG cells after 24 hrs by MTT assay
# Assay type: functional, U-87MG ATCC
# Settings: U-87 MG, read-out: ID50 (the source's name)
# In short: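 U87-MG glioblastoma cells (ATCC) were grown in MEM with 10% FCS, 1% sodium pyruvate and 1% nonessential amino acids. Cells were seeded at 4 or 8×10^3/well and adhered overnight at 37 °C. They were exposed 24 h, in duplicate, to methanol-dissolved compounds diluted in medium, with a methanol blank. MTT (5 mg/mL stock) was added for 4 h, formazan dissolved in DMSO, and absorbance read at 550 nm.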
row,SMILES,IC50 [mg/L]
1,CC(=O)O[C@H]1C[C@@H](C)[C@H](C=O)[C@]2(O)[C@@H]1C(C)(C)C[C@@]2(C)C=O,1
2,CC(=O)O[C@H]1C[C@@H](C)[C@@H]2C(=O)OC[C@@]3(C)CC(C)(C)[C@H]1[C@]23O,> 10
3,CC(=O)O[C@H]1C[C@@H](C)C(C=O)=C2[C@@H]1C(C)(C)C[C@]2(C)CO [BOTRYENALOL],> 10
4,Cc1ccc2c(c1CO)[C@@](C)(CO)C[C@@]2(C)CO,> 10
5,CC(=O)O[C@H]1C[C@@H](C)[C@@H]2COC[C@@]3(C)CC(C)(C)[C@H]1[C@]23O,> 10
6,COC(=O)[C@H]1[C@H](C)C[C@H](OC(C)=O)[C@H]2C(C)(C)C[C@](C)(C(=O)OC)[C@@]12O [DIMETHYL BOTRYDIOATE],> 10
7,CC(=O)O[C@H]1C[C@@H](C)[C@@H]2[C@@H](O)[C@H](O)[C@@]3(C)CC(C)(C)[C@H]1[C@]23O,> 10
8,COC(=O)[C@@]1(C)CC(C)(C)[C@@H]2[C@@H](OC(C)=O)C[C@@H](C)[C@H](C=O)[C@@]21O [METHYL ACETYLBOTRYALOATE],> 10
9,CC(=O)O[C@H]1C[C@@H](C)[C@H](CO)C2=C1C(C)(C)C[C@]2(C)CO,> 10
10,CC(=O)O[C@H]1C[C@@H](C)[C@H](CO)[C@@]2(O)[C@@H]1C(C)(C)C[C@]2(C)CO [BOTRYDIOL],> 10
11,C=CC1=C(/C(=C\C)CO)[C@@](C)(CO)CC1(C)C [SECOBOTRYTRIENDIOL],> 10

# Tested on: MDA-MB-231
# Experiment: Cytotoxicity against human MDA-MB-231 cells after 24 hrs by MTT assay
# Assay type: functional
# Settings: MDA-MB-231, 24 h, read-out: ID50 (the source's name)
# In short: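 MDA-MB-231 cells (ATCC) were cultured in Leibovitz's L-15 with 10% FCS. Cells were seeded at 4 or 8×10^3/well and attached overnight at 37 °C. Compounds dissolved in methanol and diluted in medium were added for 24 h in duplicate, with a methanol blank. MTT (5 mg/mL stock) was added for 4 h, formazan taken up in DMSO, and A550 recorded.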
row,SMILES,IC50 [mg/L]
1,CC(=O)O[C@H]1C[C@@H](C)[C@H](C=O)[C@]2(O)[C@@H]1C(C)(C)C[C@@]2(C)C=O,0.1
2,CC(=O)O[C@H]1C[C@@H](C)[C@@H]2C(=O)OC[C@@]3(C)CC(C)(C)[C@H]1[C@]23O,> 10
3,CC(=O)O[C@H]1C[C@@H](C)C(C=O)=C2[C@@H]1C(C)(C)C[C@]2(C)CO [BOTRYENALOL],> 10
4,Cc1ccc2c(c1CO)[C@@](C)(CO)C[C@@]2(C)CO,> 10
5,CC(=O)O[C@H]1C[C@@H](C)[C@@H]2COC[C@@]3(C)CC(C)(C)[C@H]1[C@]23O,> 10
6,COC(=O)[C@H]1[C@H](C)C[C@H](OC(C)=O)[C@H]2C(C)(C)C[C@](C)(C(=O)OC)[C@@]12O [DIMETHYL BOTRYDIOATE],> 10
7,CC(=O)O[C@H]1C[C@@H](C)[C@@H]2[C@@H](O)[C@H](O)[C@@]3(C)CC(C)(C)[C@H]1[C@]23O,> 10
8,COC(=O)[C@@]1(C)CC(C)(C)[C@@H]2[C@@H](OC(C)=O)C[C@@H](C)[C@H](C=O)[C@@]21O [METHYL ACETYLBOTRYALOATE],> 10
9,CC(=O)O[C@H]1C[C@@H](C)[C@H](CO)C2=C1C(C)(C)C[C@]2(C)CO,> 10
10,CC(=O)O[C@H]1C[C@@H](C)[C@H](CO)[C@@]2(O)[C@@H]1C(C)(C)C[C@]2(C)CO [BOTRYDIOL],> 10
11,C=CC1=C(/C(=C\C)CO)[C@@](C)(CO)CC1(C)C [SECOBOTRYTRIENDIOL],> 10
